Most compounds without a hit are left out; they make up all but 1.1% or so of the library.
KLK5 inh: human KLK5 protease inhibitors, primary screen, biochemical, 1536-well; AID 873, 2007; inhibition, % at 5 µM; recombinant hK5, fluorogenic AMC substrate cleavage; Kallikrein-5 (Homo sapiens), Q9Y337; 210,000 compounds, 0.59% hits;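 active means inhibition of 40% or more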;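 further: 0% = enzyme controls without compound and 100% = no-enzyme blanks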
Target sequence (Q9Y337 67-293 limits assumed): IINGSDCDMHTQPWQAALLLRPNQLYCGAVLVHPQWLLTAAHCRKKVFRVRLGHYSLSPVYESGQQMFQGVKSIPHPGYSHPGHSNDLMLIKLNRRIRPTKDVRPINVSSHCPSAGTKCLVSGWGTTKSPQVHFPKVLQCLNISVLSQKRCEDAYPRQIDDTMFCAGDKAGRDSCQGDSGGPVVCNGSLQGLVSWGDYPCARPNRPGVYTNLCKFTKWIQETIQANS
Furin inhibitor: human furin inhibitors, primary screen, biochemical, fluorescence intensity; P09958; 220,000 compounds, 0.061% hits; AID 463115, 2010; purified furin, fluorogenic substrate cleavage; inhibition, % at 20 µM or 30 µM; in the data active means inhibition above about 25%
FXIa inh 1536: human FXIa protease inhibitors, primary screen, biochemical, 1536-well. Coagulation factor XI (Homo sapiens), P03951. purified FXIa, Boc-Glu-Ala-Arg-AMC fluorogenic substrate. inhibition, % at 5 µM. 220,000 compounds, 0.14% hits;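 active means inhibition of at least 40%; inactive means inhibition below 40%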;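 further: fluorescence of freed AMC excited at 355 nm; 0% = enzyme without compound and 100% = no enzyme blank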
Thrombin inh: human alpha-thrombin inhibitors, primary screen, counter-screen for coagulation protease inhibitor project, biochemical, 1536-well, fluorogenic AMC substrate; Boc-VPR-AMC fluorogenic substrate cleavage; inhibition, % at 5 µM; 220,000 compounds, 0.26% hits; AID 1046, 2008;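 active means inhibition at or above 40%; inactive means inhibition below 40%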;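 further: 0% = enzyme with no compound and 100% = wells without enzyme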
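Material: Human alpha-thrombin protein | Buffer or medium: pH 7.5 Tris-saline with Tween 20 | Reagent: Boc-VPR-AMC substrate, 15 µM final | Schedule: Reaction at ambient temperature | Detection: AMC fluorescence at 355 nm excitation and 460 nm emission | Evaluation: Percent inhibition scaled between no-compound controls and no-enzyme blanks | Controls: no-compound enzyme wells and no-enzyme blanks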
FXIIa inh 1536: human FXIIa protease inhibitors, primary screen, biochemical, 1536-well. purified FXIIa, Boc-QGR-AMC fluorogenic substrate, 2 h. inhibition, % at 5 µM. 220,000 compounds, 0.3% hits; in the data active means inhibition above about 40%;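 further: 0% = enzyme with no compound and 100% = blank without enzyme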
* = called active by the depositor; . = no result shown.

SMILES | KLK5 inh | Furin inhibitor | FXIa inh 1536 | Thrombin inh | FXIIa inh 1536
Cc1ccc(S(=O)(=O)N2CCN(CC(=O)N(CC(C)C)c3c(N)n(CC(C)C)c(=O)[nH]c3=O)CC2)c(C)c1 | -0.1 | -20.1 | -2.7 | -8.3 | 11.7
CC(C)CN(C(=O)CSc1nnnn1-c1ccccc1)c1c(N)n(CC(C)C)c(=O)[nH]c1=O | -6.3 | -32.7 | -0.8 | -2.7 | 8.0
CC(/C=N/NC(=O)c1cc(C(C)C)[nH]n1)=C\c1ccccc1 | 28.7 | -14.7 | 4.1 | 46.5* | -4.7
Cc1c(C(=O)N2CCOCC2)sc2ncnc(N3CCc4ccccc4C3)c12 | 7.5 | -26.3 | 16.5 | 1.7 | 45.2*
C=CCSc1nnc(-c2cc3c(C(F)(F)F)nn(C)c3s2)n1C | -16.0 | -9.5 | 3.9 | 2.7 | 12.2
O=C(c1ccco1)n1nc(-c2cccnc2)nc1NCc1ccco1 | 4.3 | -16.9 | 11.2 | 96.3* | 19.4
O=C1CC(N2CCC(c3nc4ccccc4o3)CC2)C(=O)N1c1ccc(F)cc1 (stereo not drawn) | -21.6 | -3.4 | -5.8 | -1.6 | -7.1
O=C(O)c1cncc(C#CCC2CCCCC2)c1 | -3.7 | -10.7 | 0.5 | -7.4 | 0.2
Cn1c(=O)c2c(nc(SCCN3CCOCC3)n2Cc2ccc(F)cc2)n(C)c1=O | 52.1* | -14.8 | 15.8 | 10.5 | 5.8
CCC(=O)c1ccc(OCc2ccc(C(=O)OC)cc2)c(OC)c1 | 57.4* | -17.3 | 0.8 | 13.1 | 25.1
O=C(Nc1ccc(OC(F)(F)F)cc1)c1[nH]ncc1[N+](=O)[O-] | -17.3 | -32.0 | 1.4 | 3.9 | 11.9
CN(C)NC(=S)NC1CCS(=O)(=O)C1 (stereo not drawn) | 7.6 | -23.6 | -14.9 | -3.3 | 2.7
COC(=O)c1c(NC(=O)c2c(-c3ccccc3Cl)noc2C)sc2c1CCC2 | -23.8 | -25.4 | -12.7 | 2.2 | 41.4*
O=C(O)c1ccc(/C=N/NC(=O)c2ccc(F)cc2)cc1 | -4.2 | -18.0 | -5.9 | 67.8* | -0.9
O=C(CN(C(=O)CSc1nnc(COc2ccccc2)o1)c1ccc(F)cc1)NC1CCCCC1 | 129.5* | -19.7 | 6.1 | 25.0 | 31.2
COC(=O)c1ccc(NC(=O)CCn2cccc2)cc1 | -3.1 | -9.6 | -1.8 | -1.9 | 10.2
COc1ccc(Oc2ccccc2/C=C/C(=O)O)cc1 | -5.3 | -11.4 | 2.0 | 0.3 | 13.8
COc1ccc(OC)c2[nH]c(=O)c(CCNC(=O)Cc3cccs3)cc12 | -37.5 | -19.1 | -5.5 | 0.8 | 6.0
Cc1nnc(SCc2nc3sc4c(c3c(=O)[nH]2)CCCC4)[nH]c1=O | -4.5 | -23.5 | -5.4 | -8.6 | .
COc1cc2nc(=S)n3[nH]c(COc4ccccc4C)nc3c2cc1OC | 44.7* | -2.8 | 11.9 | 17.0 | 19.5
Cc1occc1C(=O)NNC(=O)c1ccccc1C(=O)O | -6.8 | -12.5 | -5.8 | -4.6 | -0.2
CCOC(=O)C1(Cc2cccc(Cl)c2)CCCN(CCO)C1 (stereo not drawn) | 1.3 | -22.4 | -1.8 | -13.1 | 7.7
O=C(Oc1cc2oc(=O)c3c(c2cc1Cl)CCCC3)c1ccco1 | -10.0 | -13.7 | -2.5 | -0.9 | 6.8
Clc1ccc(CON/C=N/c2ncnc3sccc23)cc1 | 77.5* | -16.2 | 8.1 | 24.4 | 13.1
O=C(N/N=C/c1cccc([N+](=O)[O-])c1)C1CC(=O)N(c2ccc(Cl)cc2)C1 (stereo not drawn) | -2.6 | 2.5 | -4.6 | -5.7 | 6.1
SMILES | KLK5 inh | Furin inhibitor | FXIa inh 1536 | Thrombin inh | FXIIa inh 1536
O=C(O)c1cc(Sc2ccc(Br)cc2)nc2ccccc12 | 43.2* | 3.0 | 31.1 | 2.6 | 36.9
O=C(NN=C1CCCC1)c1ccccc1OCc1ccc(Cl)cc1 | 37.7 | -2.0 | 51.8* | 33.3 | 27.9
CCN1CCN(C(=O)c2sc3ncnc(N4CCc5ccccc5C4)c3c2C)CC1 | -5.7 | -19.3 | 0.6 | 11.0 | 7.9
CC(=O)N/C(=C\c1ccccc1)C(=O)OCC(=O)N(C)C1CCCCC1 | 44.3* | -16.8 | 4.8 | 10.1 | 18.0
COc1cccc(NC(=O)CN2CCN(S(=O)(=O)c3ccc(C(C)C)cc3)CC2)c1 | -8.5 | -10.4 | 7.2 | 0.2 | 13.9
CCOc1ccc(C(=O)Nc2ccc(Cc3ccncc3)cc2)cc1Br | -12.7 | -27.2 | -2.8 | -4.4 | 6.2
CC1CCN(S(=O)(=O)c2ccc3c(c2)c(=O)c(C(=O)NCc2ccco2)cn3C)CC1 | -8.2 | -11.4 | -2.3 | 14.6 | 8.7
CCCCNC(=O)c1ccc(NC(C)=O)c(Cl)c1 | -0.8 | -17.2 | 0.1 | -3.7 | 9.6
COc1ccc(N2CCN(S(=O)(=O)c3ccc(C(=O)NC4CCCC4)cc3)CC2)cc1 | 6.1 | -9.1 | 8.1 | -4.0 | 46.5*
CCOC(=O)c1ccc(NC(=O)Nc2cccc(C)n2)cc1 | 11.0 | -15.4 | 45.0* | 14.9 | 20.4
O=C1c2ccc(-c3ccc4c(c3)C(=O)N(CCO)C4=O)cc2C(=O)N1CCO | 45.5* | -10.0 | 53.1* | 9.5 | 25.0
COc1cc(S(=O)(=O)N2CCOCC2)ccc1NC(=O)COC(=O)CC12CC3CC(CC(C3)C1)C2 | 37.0 | -3.8 | 8.5 | 19.8 | 11.7
Cc1ccccc1NC(=O)COC(=O)c1c[nH]c(=O)[nH]c1=O | -1.3 | -16.3 | 4.6 | -8.9 | 10.6
Cc1cc(C)cc(OCC(=O)NNC(=O)CN2C(=O)c3ccccc3C2=O)c1 | 53.5* | -7.8 | 2.7 | 84.9* | 2.5
O=C(CNCc1ccccn1)Nc1cc(C(F)(F)F)ccc1N1CCOCC1 | 38.5 | -9.9 | 29.6 | 9.2 | 41.3*
COc1ccc(S(=O)(=O)NCCC(C)C)cc1OC | 121.0* | -20.0 | 4.0 | 10.2 | 17.6
COc1ccc(CCNC(=O)C(=O)NCC2CCCO2)cc1 (stereo not drawn) | -5.3 | -15.7 | 1.8 | 0.2 | 10.9
CC(=O)Nc1ccc(S(=O)(=O)NNC(=O)COc2ccc(Cl)cc2Cl)cc1 | 20.0 | 3.6 | 43.9* | 21.5 | 20.6
CC(NC(=O)c1ccc(C(C)(C)C)cc1)C(=O)O (stereo not drawn) | -26.4 | -12.1 | -12.2 | 3.4 | -13.1
CC(C)CC(NC(=O)C(COCc1ccccc1)NC(=O)OC(C)(C)C)C(=O)NN (stereo not drawn) | -10.0 | -9.1 | -6.3 | -2.3 | 4.0
CCCCn1nnc(NC(=O)COc2ccc(Cl)c(C)c2)n1 | 104.1* | -9.6 | 0.2 | 9.9 | 7.2
COc1cccc(-n2nnc3c(=O)n(Cc4ccccc4Cl)cnc32)c1 | 0.0 | 28.0* | -4.3 | 0.4 | 4.2
O=C(N/N=C/c1ccc2c(c1)OCO2)C1COc2ccccc2O1 (stereo not drawn) | 45.9* | -6.3 | -1.1 | 6.3 | 16.8
O=C(COc1cc(Cl)c(Cl)cc1Cl)Nc1ccc([N+](=O)[O-])cc1Cl | 31.0 | -7.7 | -13.7 | -6.4 | 3.4
Cc1occc1C(=O)Nc1cc(C(F)(F)F)ccc1Cl | 27.2 | 4.3 | 14.5 | 50.4* | 26.7

Compound activity: PubChem, several laboratories
